# Test results from ChEMBL document CHEMBL1144027, “Synthesis and antimycobacterial evaluation of newer 1-cyclopropyl-1,4-dihydro-6-fluoro-7-(substituted secondary amino)-8-methoxy-5-(sub)-4-oxoquinoline-3-carboxylic acids” (Bioorg Med Chem, 2008).
# Key:
# [1] = test system: Vero; assay: Cytotoxicity against african green monkey Vero cells after 72 hrs by MTT assay; type: cell-based; details: Chlorocebus sabaeus
# In short: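 Mammalian Vero cells exposed to compounds at 62.5 µg/ml for 72 h; viability read by cellular conversion of MTT to formazan (Cell Titer 96 non-radioactive proliferation assay).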
# [2] = test system: Mycobacterium tuberculosis; assay: Antimycobacterial activity against Mycobacterium tuberculosis H37Rv by agar dilution method; type: functional
# In short: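 Agar dilution MIC on Middlebrook 7H11 agar with OADC, following the NCCLS-recommended approach, run in duplicate. The MDR clinical isolate was resistant to isoniazid, rifampicin, ethambutol and ofloxacin.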
# [3] = molecular target: DNA gyrase subunit B (Mycobacterium smegmatis (strain ATCC 700084 / mc(2)155), UniProt A0QNE0); assay: Inhibition of Mycobacterium smegmatis MC2 DNA gyrase GyrB ATPase supercoiling activity; parameters: species or system Mycolicibacterium smegmatis
# Chain of DNA gyrase subunit B (Mycobacterium smegmatis (strain ATCC 700084 / mc(2)155), UniProt A0QNE0) (A0QNE0 whole entry): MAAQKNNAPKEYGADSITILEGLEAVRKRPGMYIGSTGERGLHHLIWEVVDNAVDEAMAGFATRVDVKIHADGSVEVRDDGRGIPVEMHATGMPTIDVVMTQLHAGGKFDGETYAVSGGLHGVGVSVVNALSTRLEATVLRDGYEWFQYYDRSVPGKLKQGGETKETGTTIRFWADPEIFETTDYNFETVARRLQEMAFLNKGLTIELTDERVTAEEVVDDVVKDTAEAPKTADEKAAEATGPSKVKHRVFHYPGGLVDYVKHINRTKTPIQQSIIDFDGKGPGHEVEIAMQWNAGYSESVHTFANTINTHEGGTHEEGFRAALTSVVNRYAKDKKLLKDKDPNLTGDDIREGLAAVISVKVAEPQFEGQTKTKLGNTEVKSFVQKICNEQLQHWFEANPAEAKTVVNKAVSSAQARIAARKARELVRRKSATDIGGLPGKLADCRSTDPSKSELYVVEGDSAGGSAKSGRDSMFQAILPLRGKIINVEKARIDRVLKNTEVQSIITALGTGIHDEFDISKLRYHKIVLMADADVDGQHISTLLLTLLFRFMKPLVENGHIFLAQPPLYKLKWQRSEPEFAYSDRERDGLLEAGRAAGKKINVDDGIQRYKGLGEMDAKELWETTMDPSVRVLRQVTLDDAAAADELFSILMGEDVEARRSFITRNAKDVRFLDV
# In short: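 Gyrase purified from M. smegmatis MC2 cells; compounds in DMSO pre-incubated with enzyme, then 400 ng relaxed pUC18 added in 35 mM Tris-HCl pH 7.5, 5 mM MgCl2, 25 mM K glutamate, 2 mM spermidine, 2 mM ATP, BSA, tRNA, 5% glycerol; 30 min; heat-stopped 65 °C 15 min; agarose gel, ethidium bromide staining; ciprofloxacin 10 µg/ml and 5% DMSO controls.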
# [4] = test system: Mycolicibacterium smegmatis; assay: Antimycobacterial activity against Mycobacterium smegmatis MC2 by agar dilution method; type: functional
# In short: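 Agar dilution in Middlebrook 7H11 agar with OADC, run along NCCLS-recommended lines; M. smegmatis ATCC 14468 (MC2); MIC determined in duplicate.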
# [5] = test system: Mus musculus; assay: Phototoxicity in Swiss albino mouse assessed as erythema incidence at 140 mg/kg, po after 24 hrs of irradiation; type: organism-based; parameters: dose 140 mg/kg, route oral; details: in vivo
# In short: (§1)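 Female Swiss albino mice (~2 months, 20-25 g), fasted ≥18 h, single 140 mg/kg oral gavage dose; groups of 6 (compound, lomefloxacin HCl 140 mg/kg, 0.5% carboxymethylcellulose vehicle 10 ml/kg); UV irradiation 4 h (~18 J/cm²) right after dosing; both ears scored for erythema, oedema, thickness pre-dose, at end of irradiation, and ~24-96 h; thickness given as mean of both ears ± SEM.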
# [6] = test system: Mus musculus; assay: Phototoxicity in Swiss albino mouse assessed as ear thickness at 140 mg/kg, po after 4 hrs of irradiation; type: organism-based; parameters: dose 140 mg/kg, route oral; details: in vivo; in short: as §1
# [7] = test system: Mus musculus; assay: Phototoxicity in Swiss albino mouse assessed as erythema incidence at 140 mg/kg, po after 4 hrs of irradiation; type: organism-based; parameters: dose 140 mg/kg, route oral; details: in vivo; in short: as §1
# [8] = test system: Mus musculus; assay: Phototoxicity in Swiss albino mouse assessed as ear thickness at 140 mg/kg, po after 48 hrs of irradiation; type: organism-based; parameters: dose 140 mg/kg, route oral; details: in vivo; in short: as §1
# [9] = test system: Mus musculus; assay: Phototoxicity in Swiss albino mouse assessed as ear thickness at 140 mg/kg, po after 72 hrs of irradiation; type: organism-based; parameters: dose 140 mg/kg, route oral; details: in vivo; in short: as §1
# [10] = test system: Mus musculus; assay: (§2) Phototoxicity in Swiss albino mouse assessed as erythema incidence at 140 mg/kg, po after 48 hrs of irradiation; type: organism-based; parameters: dose 140 mg/kg, route oral; details: in vivo; in short: as §1
# [11] = test system: Mus musculus; assay: Phototoxicity in Swiss albino mouse assessed as erythema incidence at 140 mg/kg, po after 96 hrs of irradiation; type: organism-based; parameters: dose 140 mg/kg, route oral; details: in vivo; in short: as §1
# [12] = test system: Mus musculus; assay: Phototoxicity in Swiss albino mouse assessed as ear thickness at 140 mg/kg, po after 96 hrs of irradiation; type: organism-based; parameters: dose 140 mg/kg, route oral; details: in vivo; in short: as §1
# [13] = test system: Mus musculus; assay: Phototoxicity in Swiss albino mouse assessed as ear thickness at 140 mg/kg, po after 24 hrs of irradiation; type: organism-based; parameters: dose 140 mg/kg, route oral; details: in vivo; in short: as §1
# [14] = test system: Mus musculus; assay: as §2; type: organism-based; parameters: dose 140 mg/kg, route oral; details: in vivo; in short: as §1; remark: listed apart in the source
# [15] = test system: Mycobacterium tuberculosis; assay: Antimycobacterial activity against Mycobacterium tuberculosis ATCC 35801 infected in CD1 mouse assessed as bacterial load in spleen at 50 mg/kg, ip after 10 days; type: functional; details: route intraperitoneal
# In short: (§3)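 Female CD-1 mice, 6 weeks old, six per group, infected IV via caudal vein with ~10⁷ viable organisms. Intraperitoneal treatment started 10 days after inoculation and ran 10 days. At 35 days post-infection, spleens and right lungs were homogenised and serially 10-fold diluted onto 7H10 agar, incubated 4 weeks at 37 °C in ambient air. CFU compared with vehicle-treated controls.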
# [16] = test system: Mycobacterium tuberculosis; assay: Antimycobacterial activity against Mycobacterium tuberculosis ATCC 35801 infected in CD1 mouse assessed as bacterial load in lungs at 50 mg/kg, ip after 10 days; type: functional; details: route intraperitoneal; in short: as §3
SMILES,IC50 [1],MIC [2],IC50 [3],MIC [4],further results
COc1c(N2CCc3ccccc3C2C(=O)NC(C)(C)C)c(F)c([N+](=O)[O-])c2c(=O)c(C(=O)O)cn(C3CC3)c12 (stereo not drawn),113 µM,1.41 µM,> 90.5 µM,2.82 µM,–
COc1c(N2CCC(O)(c3ccc(Cl)cc3)CC2)c(F)cc2c(=O)c(C(=O)O)cn(C3CC3)c12,–,6.43 µM,–,12.8 µM,–
COc1c(N2CCN(C(c3ccccc3)c3ccc(Cl)cc3)CC2)c(F)c([N+](=O)[O-])c2c(=O)c(C(=O)O)cn(C3CC3)c12 (stereo not drawn),103 µM,1.28 µM,–,10.3 µM,–
COc1c(N2CCC(N3CCCCC3)CC2)c(F)cc2c(=O)c(C(=O)O)cn(C3CC3)c12,–,7.06 µM,–,14.1 µM,–
COc1c(N2CCN(C(=O)C3COc4ccccc4O3)CC2)c(F)cc2c(=O)c(C(=O)O)cn(C3CC3)c12 (stereo not drawn),119 µM,1.49 µM,57.3 µM,1.49 µM,Activity [5]: Non-toxic; Activity [6]: 0.31 mm; Activity [7]: Non-toxic; Activity [8]: 0.33 mm; Activity [9]: 0.33 mm; Activity [10]: Non-toxic; Activity [11]: Non-toxic; Activity [12]: 0.32 mm; Activity [13]: 0.32 mm; Activity [14]: Non-toxic
CCN(CC)C(=O)C1CCCN(c2c(F)cc3c(=O)c(C(=O)O)cn(C4CC4)c3c2OC)C1 (stereo not drawn),136 µM,1.69 µM,> 109 µM,0.85 µM,Activity [5]: Non-toxic; Activity [6]: 0.38 mm; Activity [8]: 0.37 mm; Activity [9]: 0.39 mm; Activity [10]: Non-toxic; Activity [11]: Non-toxic; Activity [12]: 0.39 mm; Activity [13]: 0.36 mm; Activity [14]: Non-toxic
COc1c(N2CCN(C(c3ccccc3)c3ccc(Cl)cc3)CC2)c(F)cc2c(=O)c(C(=O)O)cn(C3CC3)c12 (stereo not drawn),–,11.1 µM,–,44.5 µM,–
COc1c(N2CCC(N3CCCCC3)CC2)c(F)c([N+](=O)[O-])c2c(=O)c(C(=O)O)cn(C3CC3)c12,–,6.41 µM,–,12.8 µM,–
COc1c(N2CCC3(CC2)OCCO3)c(F)cc2c(=O)c(C(=O)O)cn(C3CC3)c12,149 µM,0.93 µM,> 119 µM,1.86 µM,Activity [15]: 6.41; Activity [16]: 6.12
COc1c(N2CCn3cc(C(=O)O)nc3C2)c(F)cc2c(=O)c(C(=O)O)cn(C3CC3)c12,141 µM,3.53 µM,–,7.08 µM,–
COc1c(N2CCN(Cc3ccc4c(c3)OCO4)CC2)c(F)cc2c(=O)c(C(=O)O)cn(C3CC3)c12,126 µM,1.57 µM,> 101 µM,3.15 µM,–
COc1c(N2CCc3ccccc3C2C(=O)NC(C)(C)C)c(F)cc2c(=O)c(C(=O)O)cn(C3CC3)c12 (stereo not drawn),–,12.3 µM,–,49.3 µM,–
COc1ccc(CC2C3=C(CCCC3)CCN2c2c(F)c(N)c3c(=O)c(C(=O)O)cn(C4CC4)c3c2OC)cc1 (stereo not drawn),114 µM,2.85 µM,–,5.72 µM,–
COc1c(N2CCSCC2)c(F)c([N+](=O)[O-])c2c(=O)c(C(=O)O)cn(C3CC3)c12,148 µM,1.84 µM,> 118 µM,3.68 µM,–
COc1c(N2CCC3(CC2)OCCO3)c(F)c([N+](=O)[O-])c2c(=O)c(C(=O)O)cn(C3CC3)c12,135 µM,0.84 µM,–,6.75 µM,–
COc1c(N2CCSCC2)c(F)cc2c(=O)c(C(=O)O)cn(C3CC3)c12,165 µM,2.06 µM,–,4.12 µM,–
COc1c(N2CCN(Cc3ccc4c(c3)OCO4)CC2)c(F)c([N+](=O)[O-])c2c(=O)c(C(=O)O)cn(C3CC3)c12,116 µM,0.35 µM,–,1.44 µM,Activity [5]: Non-toxic; Activity [6]: 0.27 mm; Activity [7]: Non-toxic; Activity [8]: 0.3 mm; Activity [9]: 0.33 mm; Activity [12]: 0.31 mm; Activity [13]: 0.28 mm
COc1c(N2CCn3cc(C(=O)O)nc3C2)c(F)c([N+](=O)[O-])c2c(=O)c(C(=O)O)cn(C3CC3)c12,128 µM,3.12 µM,–,6.42 µM,–
